MEKK2mut PB1 HTS: signal of MEK5 binding to mutant human MEKK2 PB1 domain | bead flow cytometry, Alexa488-MEK5 binding to MEKK2 mutant | AID 1530 | percent response, % at 10 µM | hit rate 0.35% among 290,000; in the data active = percent response above about 24%, passing the limit was not always enough
Rce1 inhib: yeast Ras-converting enzyme inhibition; Q03530; yeast membranes, quenched prenylated peptide cleavage fluorescence; calls only; hit rate 0.27% among 290,000; AID 2563;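 active = fall in fluorescence gain of 50% or more versus controls, with final raw signal at or below 3038400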
T cell HTS: T cell immune modulators affecting CD8 T cell-vesicle binding | AID 2052 | response (vesicle binding), % at 7 µM | 2C CD8+ T cell-vesicle binding, flow cytometry; stronger effect = lower value | hit rate 0.068% among 330,000;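 active = response, share of CD8 T cells binding vesicles, and their 90th percentile fluorescence all below set limits, cut at about 80% in these data, passing the limit was not always enough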;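 note: values below 100% mean blocked vesicle binding to the CD8+ T cells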
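Assay system – 2C mouse CD8+ T cells · Also added – QL9-loaded Drosophila micro-vesicles · Timing – Cell–vesicle co-incubation 1.5 h at 37 °C, staining 20 min on ice · Signal – flow cytometry of vesicle-bound cells · Measure – percent CD8+ FL2 mean versus row control · Controls – Peptide-free naked vesicles (low) and QL9 vesicles with 0.7% DMSO vehicle (high)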
UCH37 DUB inh: blocks the human deubiquitinase UCH37; Q9Y5K5; purified proteasome/UCH37, Ub-AMC cleavage fluorescence; inhibition, % (test concentration not listed); hit rate 0.33% among 330,000;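 active = mean inhibition over replicate wells above about 20%, limit read from the data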
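Material: Human UCH37 enzyme supplied as purified proteasome complex | Schedule: 30 min compound-proteasome preincubation then 25 min substrate reaction, room temperature | Detection: AMC fluorescence from Ub-AMC cleavage, excitation 355 nm, emission 460 nm | Benchmarks: Wells without proteasome as full block, compound-free enzyme plus substrate as uninhibited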
MEKK3 PB1 HTS: raises or lowers MEK5 binding to the human MEKK3 PB1 domain; bead-based flow cytometry, Alexa488-MEK5 binding to MEKK3; actives lie on both sides; 0 = blocked by unlabeled MEK5, 100 = vehicle; hit rate 1.4% among 290,000; Q99759; AID 1529; binding response (% of control), % at 10 µM;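 active = binding response more than 3 SD above or below the average of its plate-row segment, actives on both sides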;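 note: Alexa488 bead fluorescence after subtracting the streptavidin-only scavenger bead signal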
Target sequence (Q99759 whole entry, looked up, the tested form may be a part): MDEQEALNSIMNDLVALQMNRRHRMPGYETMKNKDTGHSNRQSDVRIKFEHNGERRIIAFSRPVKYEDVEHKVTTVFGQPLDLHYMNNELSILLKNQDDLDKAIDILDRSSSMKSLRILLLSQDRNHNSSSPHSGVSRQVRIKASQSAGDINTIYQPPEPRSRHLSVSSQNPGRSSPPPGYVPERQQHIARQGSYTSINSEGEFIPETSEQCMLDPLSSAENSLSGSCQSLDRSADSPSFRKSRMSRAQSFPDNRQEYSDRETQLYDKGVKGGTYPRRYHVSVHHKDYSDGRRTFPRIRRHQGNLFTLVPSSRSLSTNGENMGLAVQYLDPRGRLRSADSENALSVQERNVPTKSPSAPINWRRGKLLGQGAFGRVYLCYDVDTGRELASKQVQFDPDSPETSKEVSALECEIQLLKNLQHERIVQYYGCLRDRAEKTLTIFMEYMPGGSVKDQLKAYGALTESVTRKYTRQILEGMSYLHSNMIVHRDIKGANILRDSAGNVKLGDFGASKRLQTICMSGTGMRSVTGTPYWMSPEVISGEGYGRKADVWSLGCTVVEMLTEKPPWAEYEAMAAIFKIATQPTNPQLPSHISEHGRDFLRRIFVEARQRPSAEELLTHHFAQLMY
MEKK2 WT-MEK5: raises or lowers MEK5 binding to wildtype human MEKK2 PB1 domain; Q9Y2U5; bead flow cytometry, Alexa488-MEK5 binding to MEKK2 WT; actives lie on both sides; binding response (% of control), % at 10 µM; hit rate 1.1% among 290,000; AID 1531; in the data active = binding response below about 67% or above about 130%
MEKK2wt confirm: raises or lowers MEK5 binding to wildtype human MEKK2, retest | shares compounds with MEKK3 PB1 HTS | bead flow cytometry, Alexa488-MEK5 binding to MEKK2 WT; actives lie on both sides | binding response (% of control), % at 10 µM | hit rate 2.4% among 5,900; in the data active = binding response below about 16% or above about 210%; inactive = in between
MEKK2mut confirm: signal of MEK5 binding to mutant human MEKK2, retest. hit rate 2% among 5,900. percent response, % at 10 µM. bead flow cytometry, Alexa488-MEK5 binding to MEKK2 mutant. AID 1893. shares compounds with MEKK3 PB1 HTS; in the data active = percent response mostly above about 71%, no sharp cut-off; inactive = mostly below about 38%;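 note: higher means compound restores mutant binding toward wildtype level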
MEKK3-MEK5 inh: confirmation of inhibitors of MEK5 binding to human MEKK3 | shares compounds with MEKK3 PB1 HTS | bead flow cytometry, Alexa488-MEK5 binding to MEKK3; stronger effect = lower value | binding response (% of control), % at 10 µM | hit rate 1.8% among 5,900 | AID 1894;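 active = binding response below 72% of control, or above a set upper limit, though filed actives all read lower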
Each line names hits and unclear results; the compound was inactive in the other large screens (follow-up assays come after a bar, where shown); ! = not active in a repeat; [ ] = dose if it differs, or a comment. Sampled rows, rich in hits. Any-hit rate of the full collection: about 2.5%.

COc1cccc(CNCCc2c[nH]c3ccccc23)c1OCc1ccc(F)cc1	MEKK2mut PB1 HTS 39.0, MEKK2 WT-MEK5 165.0 | MEKK2wt confirm inactive | MEKK2mut confirm inactive | MEKK3-MEK5 inh inactive
Clc1ccc(-c2nnc(CCc3ccccc3)o2)c(Cl)c1	MEKK3 PB1 HTS 55.0[inhibitor] | MEKK2wt confirm inactive | MEKK2mut confirm inactive | MEKK3-MEK5 inh inactive
NC(=NOC(=O)c1cc([N+](=O)[O-])ccc1Cl)c1cccnc1	none (no result: MEKK2mut PB1 HTS, Rce1 inhib, T cell HTS, MEKK3 PB1 HTS, MEKK2 WT-MEK5)
O=C(CN1CCN(C(=O)c2cccs2)CC1)NC1CCCCC1	MEKK3 PB1 HTS 81[inhibitor] | MEKK2wt confirm inactive | MEKK2mut confirm inactive | MEKK3-MEK5 inh inactive
COC(=O)C=c1sc2n(c1=O)C(C)=CC(C)(C)N=2	none (no result: MEKK2mut PB1 HTS, Rce1 inhib, T cell HTS, MEKK3 PB1 HTS, MEKK2 WT-MEK5)
Oc1ccc(C=NNc2nc(-c3cccnc3)nc3ccccc23)c(O)c1	none (no result: MEKK2mut PB1 HTS, Rce1 inhib, T cell HTS, MEKK3 PB1 HTS, MEKK2 WT-MEK5)
Cc1ccc(S(=O)(=O)N2CCC(C(=O)NN=Cc3cccnc3)CC2)cc1	none (no result: MEKK2mut PB1 HTS, Rce1 inhib, T cell HTS, MEKK3 PB1 HTS, MEKK2 WT-MEK5)
CC(C)Oc1ccc(C(CCNCc2ccc(O)cc2)c2ccccc2)cc1 (stereo not drawn)	MEKK2mut PB1 HTS 24, MEKK2 WT-MEK5 150 | MEKK2wt confirm inactive | MEKK2mut confirm inactive | MEKK3-MEK5 inh inactive
O=C(CN1CCCC1)Nc1ccc(Oc2ccc(NC(=O)CN3CCCC3)cc2)cc1	MEKK3 PB1 HTS 1.0[inhibitor], MEKK2 WT-MEK5 1.0[inhibitor] | MEKK2wt confirm inactive | MEKK2mut confirm inactive | MEKK3-MEK5 inh inactive
S=c1[nH]nc(-c2ccco2)n1N=Cc1cccc(Cl)c1	none (no result: MEKK2mut PB1 HTS, Rce1 inhib, T cell HTS, MEKK3 PB1 HTS, MEKK2 WT-MEK5)
Cc1cccc(C)c1OCCOCCN1CCN(C)CC1	MEKK2 WT-MEK5 145 | MEKK2wt confirm inactive | MEKK2mut confirm inactive | MEKK3-MEK5 inh inactive
Cc1cc2cc(CNC(=O)c3cc4ccccc4o3)ccc2n1C	MEKK3 PB1 HTS 45.0[inhibitor] (no result: UCH37 DUB inh, MEKK2 WT-MEK5) | MEKK2wt confirm inactive | MEKK2mut confirm inactive | MEKK3-MEK5 inh inactive
COc1ccccc1-n1c(CNc2c(C)cccc2C)nnc1SCC(=O)N1CCOCC1	MEKK3 PB1 HTS 122.0 (no result: Rce1 inhib) | MEKK2wt confirm inactive | MEKK2mut confirm inactive | MEKK3-MEK5 inh inactive
Cc1ccc(C=Nc2sc3c(c2C(N)=O)CCCC3)o1	none (no result: MEKK2mut PB1 HTS, Rce1 inhib, T cell HTS, MEKK3 PB1 HTS, MEKK2 WT-MEK5)
COc1ccc(-c2nn(-c3ccccc3)cc2C=NN2C(=O)CSC2=S)cc1	none (no result: MEKK2mut PB1 HTS, Rce1 inhib, T cell HTS, MEKK3 PB1 HTS, MEKK2 WT-MEK5)
O=S(=O)(NC1CCCCC1Nc1ccccc1)c1ccccc1 (stereo not drawn)	MEKK3 PB1 HTS 128 | MEKK2wt confirm inactive | MEKK2mut confirm inactive | MEKK3-MEK5 inh 71
Cc1cc2cc(CNC(=O)c3ccc4c(c3)OCO4)ccc2n1C	MEKK3 PB1 HTS 65.0[inhibitor], MEKK2 WT-MEK5 -11.0 | MEKK2wt confirm inactive | MEKK2mut confirm inactive | MEKK3-MEK5 inh inactive
C/C=C(/C)C(=O)O[C@H]1[C@@H](O)c2c(ccc3ccc(=O)oc23)OC1(C)C	Rce1 inhib active, MEKK3 PB1 HTS 123 | MEKK2wt confirm inactive | MEKK2mut confirm inactive | MEKK3-MEK5 inh inactive
O=C(O)COCC(=O)Nc1ccc(Oc2ncnc3cc(Cl)ccc23)nc1	MEKK3 PB1 HTS 48.0[inhibitor] | MEKK2wt confirm inactive | MEKK2mut confirm inactive | MEKK3-MEK5 inh inactive
COc1ccc(C(CCNCc2ccc(N(C)C)cc2)c2ccccc2)cc1 (stereo not drawn)	MEKK2 WT-MEK5 159 | MEKK2wt confirm inactive | MEKK2mut confirm inactive | MEKK3-MEK5 inh inactive
Cc1ccc(S(=O)(=O)Oc2cccc(/C=N/n3cnnc3)c2)cc1	none (no result: UCH37 DUB inh)
O=C(Nc1sc2c(c1C(=O)c1ccccc1)CCCC2)c1cccnc1	none

Bioassay records: PubChem, several laboratories
